Experimental data: ChEMBL document CHEMBL1157615, “N-methyl phenylalanine-rich peptides as highly versatile blood-brain barrier shuttles” (J Med Chem, 2010)
Numbered stars: 1 amine (or outer) side, 2 acyl side, 3 side chain; on linkers, the order of the positions; unused ones are H or OH. Square brackets hold non-standard residues; d marks the D form. Peptide text beside a SMILES is read from it. * marks the point of attachment. ξ: configuration not given here. 2Nal = N[C@@H](Cc1ccc2ccccc2c1)C(=O)O; NMeF = CN[C@@H](Cc1ccccc1)C(=O)O; ξNip = O=C(C1CCCN([*:1])C1)[*:2]; X1 = NCC(=O)CCC(=O)*; GABA = NCCCC(=O)O

Columns and labels:
[1] = Permeability across artificial membrane assessed as compound transport at 200 uM after 4 hrs by PAMPA using HPLC/MS method; type: ADME
Procedure, shortened: (§1)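 PAMPA with porcine polar brain lipid extract (20 mg/mL in dodecane) on the filter; 200 μM compound in water with 20% 1-propanol cosolvent in donor, water in acceptor; 4 h at room temperature, saturated humidity, orbital shaking 100 rpm. Donor and acceptor quantified by HPLC-MS against external calibration curves. Pe and % transport from acceptor versus initial donor concentration; retention from mass balance.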

[2] = Permeability across artificial membrane assessed as membrane retention at 200 uM by PAMPA using HPLC/MS method; type: ADME; procedure, shortened: as §1
[3] = Effective permeability across artificial membrane at 200 uM by PAMPA using HPLC/MS method; type: ADME; settings: read-out: permeability; procedure, shortened: as §1
[4] = Apparent permeability in BBMEC assessed as compound transport after 2 hrs; type: ADME, Bos taurus; settings: cattle
[5] = Apparent permeability in BBMEC assessed as membrane retention; type: ADME, cell membranes, Bos taurus; settings: cattle
[6] = Apparent permeability in BBMEC; type: ADME, Bos taurus; settings: cattle

| Activity [1] [%] | Activity [2] [%] | Papp at 200 µM [3] [×10⁻⁶ cm/s] | Activity [4] [%] | Activity [5] [%] | Papp [6] [×10⁻⁶ cm/s] | SMILES |
| --- | --- | --- | --- | --- | --- | --- |
| 0 | 0 |  |  |  |  | CC(=O)N1CCC[C@H]1C(=O)N1CCC[C@H]1C(=O)N1CCC[C@H]1C(=O)N1CCC[C@H]1C(N)=O (Ac-PPPP-NH2) |
| 0 | 0 |  |  |  |  | CC(=O)N1CCC[C@H]1C(=O)N1CCC[C@H]1C(=O)N1CCC[C@H]1C(=O)N1CCC[C@H]1C(=O)N1CCC[C@H]1C(=O)N1CCC[C@H]1C(N)=O (Ac-PPPPPP-NH2) |
| 0 | 0 |  |  |  |  | CC(=O)N1CCC[C@H]1C(=O)N1CCC[C@H]1C(=O)N1CCC[C@H]1C(=O)N1CCC[C@H]1C(=O)N1CCC[C@H]1C(=O)N1CCC[C@H]1C(=O)N1CCC[C@H]1C(=O)N1CCC[C@H]1C(N)=O (Ac-PPPPPPPP-NH2) |
| 0 | 0 |  |  |  |  | CC(=O)N1CCC[C@H]1C(=O)N1CCC[C@H]1C(=O)N1CCC[C@H]1C(=O)N1CCC[C@H]1C(=O)N1CCC[C@H]1C(=O)N1CCC[C@H]1C(=O)N1CCC[C@H]1C(=O)N1CCC[C@H]1C(=O)N1CCC[C@H]1C(=O)N1CCC[C@H]1C(N)=O (Ac-PPPPPPPPPP-NH2) |
| 0 | 0 |  |  |  |  | CC(=O)N1CCC[C@H]1C(=O)N1CCC[C@H]1C(N)=O (Ac-Pro-Pro-NH2) |
| 0.4 | 18.4 | 0.2 |  |  |  | CN(C(=O)[C@H](Cc1ccc2ccccc2c1)NC(=O)CCCN)[C@@H](Cc1ccccc1)C(=O)N(C)[C@@H](Cc1ccccc1)C(=O)N(C)[C@@H](Cc1ccccc1)C(N)=O (H-[GABA][2Nal][NMeF][NMeF][NMeF]-NH2) |
| 0.8 | < 1 | 0.4 |  |  |  | CN(C(=O)CCCN)[C@@H](Cc1ccccc1)C(=O)N(C)[C@@H](Cc1ccccc1)C(=O)N(C)[C@@H](Cc1ccccc1)C(=O)N(C)[C@@H](Cc1ccccc1)C(N)=O (H-[GABA][NMeF][NMeF][NMeF][NMeF]-NH2) |
| 2.1 | 14.5 | 1 | 17.8 | 50.7 | 15 | CN(C(=O)CCC(=O)CN)[C@@H](Cc1ccccc1)C(=O)N(C)[C@@H](Cc1ccccc1)C(=O)N(C)[C@@H](Cc1ccccc1)C(=O)N(C)[C@@H](Cc1ccccc1)C(N)=O (X1-[NMeF][NMeF][NMeF][NMeF]-NH2) |
| 2.4 | 23.6 | 1.1 | 4.1 | 83.8 | 3.5 | CN(C(=O)[C@H](Cc1ccc2ccccc2c1)NC(=O)C1CCCNC1)[C@@H](Cc1ccccc1)C(=O)N(C)[C@@H](Cc1ccccc1)C(=O)N(C)[C@@H](Cc1ccccc1)C(N)=O (some centres undefined) (ξNip-[2Nal][NMeF][NMeF][NMeF]-NH2) |
| 2.8 | 4.6 | 1.4 | 7.9 | 74 | 6.6 | CN(C(=O)C1CCCNC1)[C@@H](Cc1ccccc1)C(=O)N(C)[C@@H](Cc1ccccc1)C(=O)N(C)[C@@H](Cc1ccccc1)C(=O)N(C)[C@@H](Cc1ccccc1)C(N)=O (some centres undefined) (ξNip-[NMeF][NMeF][NMeF][NMeF]-NH2) |
| 0 | 23 |  |  |  |  | NCC(=O)CCC(=O)O [AMINOLEVULINIC ACID] |
|  |  |  | 20.6 | 67.4 | 16.1 | Cn1c(=O)c2c(ncn2C)n(C)c1=O [CAFFEINE] |
| 0 | 5.4 |  |  |  |  | NCCCC(=O)O [GAMMA-AMINOBUTYRIC ACID] |
| 0 | 52.6 |  |  |  |  | O=C(O)C1CCCNC1 (centres undefined) [NIPECOTIC ACID] |
| 13.9 | 17.2 |  | 21.2 | 63 | 16.9 | CC(C)NCC(O)COc1cccc2ccccc12 (centres undefined) [PROPRANOLOL] |

| SMILES | Activity [1] [%] | Activity [2] [%] | Papp at 200 µM [3] [×10⁻⁶ cm/s] | Activity [4] [%] | Activity [5] [%] | Papp [6] [×10⁻⁶ cm/s] |
| --- | --- | --- | --- | --- | --- | --- |
| NC(=O)N1c2ccccc2C=Cc2ccccc21 [CARBAMAZEPINE] | 19.3 | < 1 | 11.5 | 20 | 67.5 | 16.5 |
